Key:
Settings in all cases: in vivo
Rattus norvegicus [1] = test: The biodistribution of the [125I]-labeled compound in rats after intravenous injection was evaluated in fat at 0.25 hr (ID. kg/g); format: ADME, organism-based, Adipose tissue
Method in brief: (§1)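 Male Sprague-Dawley rats (250–300 g) under ether anesthesia were given an iv injection of no-carrier-added 125I-labelled agent (10–15 μCi in 0.1 mL saline). The agent was iodinated with chloramine-T in acetate buffer and purified by C-18 HPLC. Groups of N = 3 were killed at 0.25, 1 and 4 h. Blood and tissues were weighed and γ-counted. Values are % ID·kg/g, mean (range).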

Rattus norvegicus [2] = test: The biodistribution of the [125I]-labeled compound in rats after intravenous injection was evaluated in blood at 0.25 hrs (ID.kg/g); format: ADME, organism-based; method in brief: as §1
Rattus norvegicus [3] = test: The biodistribution of the [125I]-labeled compound in rats after intravenous injection was evaluated in heart at 0.25 hrs (ID.kg/g); format: ADME, organism-based; method in brief: as §1
Rattus norvegicus [4] = test: The biodistribution of the [125I]-labeled compound in rats after intravenous injection was evaluated in fat at 4.00 hrs; value ranges from 0.02-0.04 (ID.kg/g); format: ADME, organism-based, Adipose tissue; method in brief: as §1
Rattus norvegicus [5] = test: The biodistribution of the [125I]-labeled compound in rats after intravenous injection was evaluated in heart at 1.00 hrs; value ranges from 0.14-0.18 (ID.kg/g); format: ADME, organism-based
Method in brief: (§2)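 Male Sprague-Dawley rats (250–300 g), under ether anesthesia, given 10–15 μCi of the NCA ¹²⁵I-labeled agent iv in 0.1 mL saline. Groups of N = 3 were killed at 0.25, 1 or 4 h. Blood and tissues were removed, weighed and counted in a γ-well scintillation counter. Values are mean % ID·kg/g (range).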

Rattus norvegicus [6] = test: The biodistribution of the [125I]-labeled compound in rats after intravenous injection was evaluated in kidney at 4.00 hrs; value ranges from. 28-0.30(ID.kg/g); format: ADME, organism-based; method in brief: as §2
Rattus norvegicus [7] = test: The biodistribution of the [125I]-labeled compound in rats after intravenous injection was evaluated in thyroid at 4.00 hrs; value ranges from 2.64-2.80 (ID.kg/g); format: ADME, organism-based, Thyroid gland
Method in brief: (§3)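 Male Sprague-Dawley rats (250–300 g) under ether anesthesia given iv 0.1 mL saline containing 10–15 μCi of NCA ¹²⁵I-labeled agent (chloramine-T iodination, HPLC-purified). Groups of 3 killed at 0.25, 1 and 4 h. Blood and tissues excised, weighed and γ-counted. Values are mean (range) of % injected dose × body mass (kg) per gram of tissue.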

Rattus norvegicus [8] = test: The biodistribution of the [125I]-labeled compound in rats after intravenous injection was evaluated in adrenal at 4.00 hrs; value ranges from 1.09-1.22 (ID.kg/g); format: ADME, organism-based; method in brief: as §1
Rattus norvegicus [9] = test: The biodistribution of the [125I]-labeled compound in rats after intravenous injection was evaluated in thyroid at 0.25 hrs; value ranges from 1.44-2.04 (ID.kg/g); format: ADME, organism-based, Thyroid gland; method in brief: as §3
Rattus norvegicus [10] = test: The biodistribution of the [125I]-labeled compound in rats after intravenous injection was evaluated in liver at 4.00 hrs (ID.kg/g); format: ADME, organism-based; method in brief: as §2
Rattus norvegicus [11] = test: The biodistribution of the [125I]-labeled compound in rats after intravenous injection was evaluated in lung at 0.25 hrs; value ranges from 1.0-1.14 (ID.kg/g); format: ADME, organism-based; method in brief: as §2
Rattus norvegicus [12] = test: The biodistribution of the [125I]-labeled compound in rats after intravenous injection was evaluated in heart at 4.00 hrs; value ranges from 0.11-0.13 (ID.kg/g); format: ADME, organism-based; method in brief: as §2
Rattus norvegicus [13] = test: The biodistribution of the [125I]-labeled compound in rats after intravenous injection was evaluated in brain at 1.00 hrs; value ranges from 0.08-0.10 (ID.kg/g); format: ADME, organism-based; method in brief: as §1
Rattus norvegicus [14] = test: The biodistribution of the [125I]-labeled compound in rats after intravenous injection was evaluated in blood at 1.00 hrs (ID.kg/g); format: ADME, organism-based; method in brief: as §1
Rattus norvegicus [15] = test: The biodistribution of the [125I]-labeled compound in rats after intravenous injection was evaluated in adrenal at 1.00 hrs; value ranges from 0.78-1.46 (ID.kg/g); format: ADME, organism-based; method in brief: as §1
Rattus norvegicus [16] = test: The biodistribution of the [125I]-labeled compound in rats after intravenous injection was evaluated in brain at 0.25 hrs; value ranges from 0.10-0.16 (ID.kg/g); format: ADME, organism-based; method in brief: as §1
Rattus norvegicus [17] = test: The biodistribution of the [125I]-labeled compound in rats after intravenous injection was evaluated in muscle at 4.00 hrs (ID.kg/g); format: ADME, organism-based, Muscle tissue; method in brief: as §3
Rattus norvegicus [18] = test: The biodistribution of the [125I]-labeled compound in rats after intravenous injection was evaluated in kidney at 0.25 hr; value ranges from 0.35-0.39 (ID.kg/g); format: ADME, organism-based; method in brief: as §2
Rattus norvegicus [19] = test: The biodistribution of the [125I]-labeled compound in rats after intravenous injection was evaluated in lung at 1.00 hrs; value ranges from 0.65-0.85 (ID.kg/g); format: ADME, organism-based; method in brief: as §2
Rattus norvegicus [20] = test: The biodistribution of the [125I]-labeled compound in rats after intravenous injection was evaluated in thyroid at 1.00 hrs; value ranges from 1.41-1.72 (ID.kg/g); format: ADME, organism-based, Thyroid gland; method in brief: as §3
Rattus norvegicus [21] = test: The biodistribution of the [125I]-labeled compound in rats after intravenous injection was evaluated in muscle at 1.00 hrs (ID.kg/g); format: ADME, organism-based, Muscle tissue; method in brief: as §3
Rattus norvegicus [22] = test: The biodistribution of the [125I]-labeled compound in rats after intravenous injection was evaluated in liver at 1.00 hr 0.46-0.90 (ID.kg/g); format: ADME, organism-based; method in brief: as §2
Rattus norvegicus [23] = test: The biodistribution of the [125I]-labeled compound in rats after intravenous injection was evaluated in kidney at 1.00 hrs; value ranges from 0.35-0.42 (ID.kg/g); format: ADME, organism-based; method in brief: as §2
Rattus norvegicus [24] = test: The biodistribution of the [125I]-labeled compound in rats after intravenous injection was evaluated in muscle at 0.25 hrs (ID.kg/g); format: ADME, organism-based, Muscle tissue; method in brief: as §3
Rattus norvegicus [25] = test: The biodistribution of the [125I]-labeled compound in rats after intravenous injection was evaluated in adrenal at 0.25 hrs; value ranges from 0.84-0.91 (ID.kg/g); format: ADME, organism-based; method in brief: as §1
Rattus norvegicus [26] = test: The biodistribution of the [125I]-labeled compound in rats after intravenous injection was evaluated in blood at 4.00 hrs (ID.kg/g); format: ADME, organism-based; method in brief: as §1
Rattus norvegicus [27] = test: The biodistribution of the [125I]-labeled compound in rats after intravenous injection was evaluated in lung at 4.00 hrs; value ranges from 0.53-0.59 (ID.kg/g); format: ADME, organism-based; method in brief: as §3
Rattus norvegicus [28] = test: The biodistribution of the [125I]-labeled compound in rats after intravenous injection was evaluated in fat at 1.00 hrs (ID.kg/g); format: ADME, organism-based, Adipose tissue; method in brief: as §1
Rattus norvegicus [29] = test: The biodistribution of the [125I]-labeled compound in rats after intravenous injection was evaluated in liver at 0.25 hr; value ranges from; value ranges from 0.45-0.60 (ID.kg/g); format: ADME, organism-based; method in brief: as §2
Rattus norvegicus [30] = test: The biodistribution of the [125I]-labeled compound in rats after intravenous injection was evaluated in brain at 4.00 hrs (ID.kg/g); format: ADME, organism-based; method in brief: as §1

Compound: CCCCCCN1CCN(c2ccc(I)cc2)CC1
- Biodistribution (Rattus norvegicus [1]): 0.01 % ID·kg/g
- Biodistribution (Rattus norvegicus [2]): 0.01 % ID·kg/g
- Biodistribution (Rattus norvegicus [3]): 0.24%
- Biodistribution (Rattus norvegicus [4]): 0.04%
- Biodistribution (Rattus norvegicus [5]): 0.18%
- Biodistribution (Rattus norvegicus [6]): 0.3%
- Biodistribution (Rattus norvegicus [7]): 2.8%
- Biodistribution (Rattus norvegicus [8]): 1.22%
- Biodistribution (Rattus norvegicus [9]): 2.04%
- Biodistribution (Rattus norvegicus [10]): 0.78%
- Biodistribution (Rattus norvegicus [11]): 1.14%
- Biodistribution (Rattus norvegicus [12]): 0.13%
- Biodistribution (Rattus norvegicus [13]): 0.1%
- Biodistribution (Rattus norvegicus [14]): 0.01 % ID·kg/g
- Biodistribution (Rattus norvegicus [15]): 1.46%
- Biodistribution (Rattus norvegicus [16]): 0.16%
- Biodistribution (Rattus norvegicus [17]): 0.02 %ID·kg/g
- Biodistribution (Rattus norvegicus [18]): 0.39%
- Biodistribution (Rattus norvegicus [19]): 0.85%
- Biodistribution (Rattus norvegicus [20]): 1.72%
- Biodistribution (Rattus norvegicus [21]): 0.02 %ID·kg/g
- Biodistribution (Rattus norvegicus [22]): 0.9%
- Biodistribution (Rattus norvegicus [23]): 0.42%
- Biodistribution (Rattus norvegicus [24]): 0.03 % ID·kg/g
- Biodistribution (Rattus norvegicus [25]): 0.91%
- Biodistribution (Rattus norvegicus [26]): 0.01 % ID·kg/g
- Biodistribution (Rattus norvegicus [27]): 0.59%
- Biodistribution (Rattus norvegicus [28]): 0.02 % ID·kg/g
- Biodistribution (Rattus norvegicus [29]): 0.6%
- Biodistribution (Rattus norvegicus [30]): 0.09%

From ChEMBL document CHEMBL1123589, “Phenylpiperazine-based radiopharmaceuticals for brain imaging. 3. Synthesis and evaluation of radioiodinated 1-alkyl-4-phenylpiperazines” (J Med Chem, 1987)
